Data published in publication PMC12744306 (Probiotics and antimicrobial proteins, 2024).
In brackets after ≈: the same amount, converted by molar mass. Where two headings read alike, the source gives them in different places. Blank lines part the entries; values can stand above or below the molecule they belong to. Positions of bridges follow the written chain, without caps; N, C: chain ends. Non-standard residues stand in square brackets, D forms with d. Residues, ends and D or L forms follow the SMILES beside them. No end group written: not given here. *: point of attachment. X1 = CC[C@H](C)CCCCC(=O)*; Dab = NCC[C@H](N)C(=O)O

What was measured:
P. aeruginosa E411-17 [1] = assay: Killing kinetics; format: cell-based; settings: 4 × MIC, ~10^5 CFU/mL in MHB, 37°C, CFU count
S. aureus USA300 [2] = format: cell-based; settings: for activity against S. aureus USA300 under all these conditions: pH 6.2/8.1, 150 mM NaCl, human serum; for MIC in the presence of 150 mM NaCl: S. aureus
P. aeruginosa E411-17 [3] = assay: Effects of pH, salts and serum on peptide activity; format: cell-based; settings: different pH, salt and serum conditions
human red blood cells = assay: Hemolytic assay; format: cell-based; settings: 2% hRBC, 37°C, 1 h; for hemolysis: relative to 1% Triton X-100
[4] = system: Human keratinocytes (HaCaT); assay: Cytotoxicity assay; format: cell-based; settings: 24 h, MTS
Human liver HepG2 cells = format: cell-based
S. aureus USA300 [5] = format: cell-based
S. epidermidis 1457 = format: cell-based
MRSA USA300 = assay: Killing kinetics; format: cell-based, S. aureus; settings: 4 × MIC, ~10^5 CFU/mL in MHB, 37°C, CFU count
Summary of the method: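 MRSA USA300 was grown in MHB to OD600 ~0.3, then diluted to OD600 0.001 (~10⁵ CFU/mL). 1 mL was incubated at 37°C with test compound or reference antibiotic at 4× MIC. At 15, 30, 60, 90 and 120 min, 50 μL was serially diluted in PBS and plated on mannitol salt agar. CFU were counted after overnight growth at 37°C.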

bacteria = settings: cited from earlier work
E. coli E423-17 = format: cell-based
A. baumannii B28-16 = format: cell-based
E. coli = settings: cited from earlier work
P. aeruginosa E411-17 [6] = format: cell-based
K. pneumoniae E406-17 = format: cell-based; settings: not shown
[7] = Table 3, sequence reversal experiment

Molecule: CC[C@H](C)CCCCC(=O)N[C@@H](CCN)C(=O)N[C@H](C(=O)N[C@@H](CCN)C(=O)N[C@H]1CCNC(=O)[C@H]([C@@H](C)O)NC(=O)[C@H](CCN)NC(=O)[C@H](CCN)NC(=O)[C@H](CC(C)C)NC(=O)[C@@H](CC(C)C)NC(=O)[C@H](CCN)NC1=O)[C@@H](C)O [Colistin, reference compound] (X1-[Dab]T[Dab][Dab][Dab][dL]L[Dab][Dab]T; lactam 4-C (inferred); N-terminus assumed)
time to eliminate P. aeruginosa (P. aeruginosa E411-17 [1]): 30 min | activity against S. aureus USA300 under all these conditions (S. aureus USA300 [2]): inactive | activity against P. aeruginosa under all the conditions tested (P. aeruginosa E411-17 [3]): retained pseudomonacidal activity | lysis of human red blood cells (human red blood cells; at 400 μM, 545 nm): did not lyse | toxicity to HaCaT ([4]; at 100 μM): little toxicity | toxicity to HepG2 (Human liver HepG2 cells; 24 h, MTS): subtle effects

minimal inhibitory concentration (MIC), S. aureus USA 300 (S. aureus USA300 [5]; USA300): 0.5 µM (≈ 0.81 µg/mL) | minimal inhibitory concentration (MIC), S. epidermidis 1457 (S. epidermidis 1457; 1457): 0.5 µM (≈ 0.81 µg/mL)
Molecule: CCCCCCCCCC(=O)N[C@@H](Cc1c[nH]c2ccccc12)C(=O)N[C@H](CC(N)=O)C(=O)N[C@@H](CC(=O)O)C(=O)N[C@@H]1C(=O)NCC(=O)N[C@@H](CCCN)C(=O)N[C@@H](CC(=O)O)C(=O)N[C@H](C)C(=O)N[C@@H](CC(=O)O)C(=O)NCC(=O)N[C@H](CO)C(=O)N[C@@H]([C@H](C)CC(=O)O)C(=O)N[C@@H](CC(=O)c2ccccc2N)C(=O)O[C@@H]1C [Daptomycin, reference compound]
time to kill MRSA USA300 (MRSA USA300): ~90 min | activity against S. aureus USA300 under all these conditions (S. aureus USA300 [2]): remained potent | activity against P. aeruginosa under all the conditions tested (P. aeruginosa E411-17 [3]): did not display any activity | toxicity to HepG2 (Human liver HepG2 cells; 24 h, MTS): subtle effects

Molecule: KRIVQRIK-NH2 [KR-8]
antibacterial activity in the standard Mueller Hinton Broth (MHB) (bacteria): not antibacterial

Molecule: KRWWQWWK-NH2 [KR-8+]
minimal inhibitory concentration (MIC), S. epidermidis 1457 (S. epidermidis 1457; 1457): 16 µM | minimal inhibitory concentration (MIC), E. coli E423-17 (E. coli E423-17; E423-17): 4 to 8 µM | minimal inhibitory concentration (MIC), A. baumannii B28-16 (A. baumannii B28-16): 16 µM | MIC in the presence of 150 mM NaCl (S. aureus USA300 [2]): 16 to 32 µM | HC10 (10% hemolytic concentration) (human red blood cells): 300 µM | hemolysis (human red blood cells; at 400 μM): 18% | LC50, HepG2 (Human liver HepG2 cells; 24 h, MTS): 12.5 µM

Molecule: LLGDFFRKSK-NH2 [LL-10]
antibacterial activity in the standard Mueller Hinton Broth (MHB) (bacteria): not antibacterial

Molecule: LWGRFFRKWK-NH2 [LL-10+]
minimal inhibitory concentration (MIC), S. aureus USA 300 (S. aureus USA300 [5]; [7]): 16 µM | minimal inhibitory concentration (MIC), S. epidermidis 1457 (S. epidermidis 1457; [7]): 32 µM | minimal inhibitory concentration (MIC), E. coli E423-17 (E. coli E423-17; [7]): 32 µM | minimal inhibitory concentration (MIC), A. baumannii B28-16 (A. baumannii B28-16): 64 µM | MIC in the presence of 150 mM NaCl (S. aureus USA300 [2]): > 32 µM | HC10 (10% hemolytic concentration) (human red blood cells): > 400 µM | toxicity to HepG2 (Human liver HepG2 cells): subtle effects | LC50, HepG2 (Human liver HepG2 cells; 24 h, MTS): > 100 µM

Molecule: RIKDFLRNLV-NH2 [RIK-10]
activity against E. coli in standard MHB (E. coli): active

Molecule: RKSKEKIGK-NH2 [RK-9]
antibacterial activity in the standard Mueller Hinton Broth (MHB) (bacteria): not antibacterial

Molecule: RWKRFLRNWV-NH2 [RIK-10+]
minimal inhibitory concentration (MIC), S. aureus USA 300 (S. aureus USA300 [5]; [7]): 16 µM | minimal inhibitory concentration (MIC), S. epidermidis 1457 (S. epidermidis 1457; 1457): 64 µM | minimal inhibitory concentration (MIC), P. aeruginosa E411-17 (P. aeruginosa E411-17 [6]; [7]): 4 µM | minimal inhibitory concentration (MIC), E. coli E423-17 (E. coli E423-17; E423-17): 4 µM | minimal inhibitory concentration (MIC), A. baumannii B28-16 (A. baumannii B28-16): 8 µM | MIC, K. pneumoniae E406-17 (K. pneumoniae E406-17): 32 µM | MIC in the presence of 150 mM NaCl (S. aureus USA300 [2]): > 32 µM | hemolysis (human red blood cells; at 400 μM): 18% | 50% lethal concentration (LC50), HaCaT [4]: 100 µM | LC50, HepG2 (Human liver HepG2 cells; 24 h, MTS): 100 µM

Molecule: RWWKKWWGK-NH2 [RK-9+]
minimal inhibitory concentration (MIC), P. aeruginosa E411-17 (P. aeruginosa E411-17 [6]; E411-17): 16 µM | minimal inhibitory concentration (MIC), E. coli E423-17 (E. coli E423-17; E423-17): 4 to 8 µM | MIC in the presence of 150 mM NaCl (S. aureus USA300 [2]): 16 to 32 µM | HC10 (10% hemolytic concentration) (human red blood cells): > 400 µM | toxicity to HepG2 (Human liver HepG2 cells): subtle effects | LC50, HepG2 (Human liver HepG2 cells; 24 h, MTS): > 100 µM
